# Data from publication PMC10582660 (Clinical and Translational Science, 2023).
# Read-outs that look alike come from different tables or passages of the source.
# Legend:
# OATP2B1 = target: T1, OATP2B1 (Homo sapiens, UniProt O94956); assay: Raloxifene as a substrate for uptake transporters; format: in vitro ADME; details: raloxifene 1, 10 μM, 2, 20 min, two‐fold cutoff
# T1 sequence (O94956 1-709): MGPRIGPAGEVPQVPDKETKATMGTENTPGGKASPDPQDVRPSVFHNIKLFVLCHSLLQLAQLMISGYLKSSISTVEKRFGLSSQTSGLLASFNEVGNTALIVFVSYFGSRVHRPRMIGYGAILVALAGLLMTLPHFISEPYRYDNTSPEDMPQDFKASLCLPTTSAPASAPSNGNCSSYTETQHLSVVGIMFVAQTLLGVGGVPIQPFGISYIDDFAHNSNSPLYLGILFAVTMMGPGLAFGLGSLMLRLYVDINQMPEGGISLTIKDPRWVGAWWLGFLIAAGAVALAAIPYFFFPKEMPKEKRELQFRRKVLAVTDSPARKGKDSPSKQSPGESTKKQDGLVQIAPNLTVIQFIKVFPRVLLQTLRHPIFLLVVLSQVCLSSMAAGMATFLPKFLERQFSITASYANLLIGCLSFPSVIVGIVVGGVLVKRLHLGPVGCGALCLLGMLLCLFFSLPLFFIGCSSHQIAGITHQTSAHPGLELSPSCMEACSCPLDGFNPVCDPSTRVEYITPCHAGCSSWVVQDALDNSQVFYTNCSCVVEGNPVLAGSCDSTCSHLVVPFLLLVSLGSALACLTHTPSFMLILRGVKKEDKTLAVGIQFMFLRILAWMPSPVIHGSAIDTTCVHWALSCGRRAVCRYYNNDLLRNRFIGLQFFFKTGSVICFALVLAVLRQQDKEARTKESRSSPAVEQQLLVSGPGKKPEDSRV
# Summary of the method: (§1)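 Uptake of test compound (1 and 10 μM, 2 and 20 min) measured in transporter-expressing HEK293 or MDCKII cells or inside-out membrane vesicles. Run with positive-control probe substrates and inhibitors, plus empty-vector or untransfected control cells. Fold-accumulation relative to control cells judged against a two-fold cutoff for substrate status.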
# OATP1B3 = target: T2, OATP1B3 (Homo sapiens, UniProt Q9NPD5); assay: Raloxifene as a substrate for uptake transporters; format: in vitro ADME; details: raloxifene 1, 10 μM, 2, 20 min, two‐fold cutoff
# T2 sequence (Q9NPD5 1-702): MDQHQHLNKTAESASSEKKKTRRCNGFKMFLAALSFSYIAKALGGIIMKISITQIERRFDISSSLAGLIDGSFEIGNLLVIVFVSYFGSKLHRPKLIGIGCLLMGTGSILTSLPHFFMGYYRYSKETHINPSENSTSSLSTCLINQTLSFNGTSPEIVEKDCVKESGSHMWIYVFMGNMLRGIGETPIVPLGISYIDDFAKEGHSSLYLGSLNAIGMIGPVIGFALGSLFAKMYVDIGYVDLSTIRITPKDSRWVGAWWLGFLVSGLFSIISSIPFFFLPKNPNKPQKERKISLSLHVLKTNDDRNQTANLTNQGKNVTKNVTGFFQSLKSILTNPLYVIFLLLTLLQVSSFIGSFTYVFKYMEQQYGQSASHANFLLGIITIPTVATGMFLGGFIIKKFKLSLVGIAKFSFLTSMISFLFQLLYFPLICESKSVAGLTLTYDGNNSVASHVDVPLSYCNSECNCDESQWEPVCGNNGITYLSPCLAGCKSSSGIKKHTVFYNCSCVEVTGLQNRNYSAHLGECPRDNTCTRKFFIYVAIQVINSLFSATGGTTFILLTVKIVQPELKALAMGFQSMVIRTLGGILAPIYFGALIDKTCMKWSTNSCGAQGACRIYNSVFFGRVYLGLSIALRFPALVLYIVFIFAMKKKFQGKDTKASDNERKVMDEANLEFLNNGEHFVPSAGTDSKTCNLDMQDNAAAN
# Summary of the method: as §1
# [1] = after oral administration; cited from earlier work
# [2] = Follow-up exploratory clinical study: plasma pharmacokinetics; format: in vivo, human; details: for Cmax / Tmax / AUC(0-t): both, human, plasma, oral; for AUC(0-t): AUC0–48h, geometric mean (CV%)
# Summary of the method: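 Six healthy adults (3 male, 3 female) in sequential arms ≥7 days apart: oral test compound with water, then with acute brewed green tea, then tea alone. Plasma sampled 0–48 h at the main-study times. Analysed by UHPLC–MS/MS for parent and glucuronides. […] Green tea/baseline ratios on log-transformed data, paired two-tailed t-test.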
# OAT3 = target: T3, OAT3 (Homo sapiens, UniProt Q8TCC7); assay: Raloxifene as a substrate for uptake transporters; format: in vitro ADME; details: raloxifene 1, 10 μM, 2, 20 min, two‐fold cutoff
# T3 sequence (Q8TCC7 1-542): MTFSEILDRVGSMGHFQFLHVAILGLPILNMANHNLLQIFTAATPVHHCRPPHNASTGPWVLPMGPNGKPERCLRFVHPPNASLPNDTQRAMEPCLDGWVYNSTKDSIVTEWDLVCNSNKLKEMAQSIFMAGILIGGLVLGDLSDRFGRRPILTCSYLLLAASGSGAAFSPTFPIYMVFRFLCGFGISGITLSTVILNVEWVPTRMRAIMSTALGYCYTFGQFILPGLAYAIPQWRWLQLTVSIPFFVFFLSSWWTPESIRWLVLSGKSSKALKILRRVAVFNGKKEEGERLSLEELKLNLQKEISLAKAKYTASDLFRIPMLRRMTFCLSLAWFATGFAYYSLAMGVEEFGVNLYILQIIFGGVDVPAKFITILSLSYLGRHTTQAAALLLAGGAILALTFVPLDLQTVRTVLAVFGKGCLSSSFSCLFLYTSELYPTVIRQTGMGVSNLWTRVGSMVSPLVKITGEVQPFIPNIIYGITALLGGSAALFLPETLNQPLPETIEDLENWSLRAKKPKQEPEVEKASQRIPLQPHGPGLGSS
# Summary of the method: as §1
# [3] = format: in vivo, human
# Summary of the method: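 Open-label fixed-sequence crossover in 16 healthy adults (8 male, 8 female), arms ≥7 days apart, fasted from midnight. Oral 60 mg test compound tablet with 240 mL water at 50°C (baseline) or brewed green tea. Acute: tea (one bag, 240 mL water, 80°C, 3 min, cooled to 50°C) given with dose, then at 4 and 8 h. Chronic: tea three times daily for 4 days, then day 5 as acute.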
# [4] = follow-up study, acute green tea vs baseline
# [5] = upon acute and chronic green tea administration
structure (smiles),measurement,setting,value
"O=C(c1ccc(OCCN2CCCCC2)cc1)c1c(-c2ccc(O)cc2)sc2cc(O)ccc12 [Raloxifene, raloxifene, reference compound]",fold‐accumulation,OATP2B1,0.82–1.00
same,fold‐accumulation,OATP1B3,1.56–1.70
same,oral bioavailability,[1],< 2%
same,Cmax,[2],0.28 nM
same,Tmax,[2],1 h
same,Cmax,[2]; 60 mg,0.32 nM
same,Tmax,[2]; 60 mg,1.25 h
same,AUC(0-t),"[2]; 60 mg, follow-up study, six healthy adults, baseline",8.25 nM·h
same,AUC(0-t),"[2]; follow-up study, acute green tea",7.46 nM·h
same,AUC0–48h green tea/baseline ratio (90% CI),[2]; [4],0.90 (0.77–1.03)
same,"Cmax,1 green tea/baseline ratio (90% CI)",[2]; [4],0.87 (0.72–1.07)
same,magnitude of the decrease in raloxifene AUC with green tea,[2]; follow‐up study,10%
same,fold‐accumulation,OAT3,0.75–1.03
same,AUC0–48h green tea/baseline ratio (90% CI),[3]; acute green tea vs baseline,0.53 (0.43–0.64)
same,AUC0–96h green tea/baseline ratio (90% CI),[3]; acute green tea vs baseline,0.57 (0.46–0.70)
same,"Cmax,1 green tea/baseline ratio (90% CI)",[3]; acute green tea vs baseline,0.37 (0.28–0.50)
same,t 1/2 green tea/baseline ratio (90% CI),[3]; acute green tea vs baseline,0.95 (0.81–1.12)
same,AUC0–96h green tea/baseline ratio (90% CI),"[3]; acute green tea vs baseline, listed as raloxifene",0.57
same,geometric mean green tea/baseline raloxifene AUC0–96h ratio,[3]; after both acute and chronic administration,~ 0.60
same,half-life,"[3]; both, human, plasma, oral, geometric mean terminal half‐life, unchanged upon acute and chronic green tea administration",~24 h
same,Tmax,"[3]; both, human, plasma, oral, median t max,1, unchanged upon acute and chronic green tea administration",~2 h
same,AUC0–48h green tea/baseline ratio (90% CI),[3]; chronic green tea vs baseline,0.56 (0.43–0.72)
same,AUC0–96h green tea/baseline ratio (90% CI),[3]; chronic green tea vs baseline,0.66 (0.54–0.81)
same,"Cmax,1 green tea/baseline ratio (90% CI)",[3]; chronic green tea vs baseline,0.39 (0.24–0.64)
same,t 1/2 green tea/baseline ratio (90% CI),[3]; chronic green tea vs baseline,0.89 (0.75–1.04)
same,AUC0–96h green tea/baseline ratio (90% CI),"[3]; chronic green tea vs baseline, listed as raloxifene",0.66
same,magnitude of the decrease in raloxifene AUC with green tea,[3]; main study,~ 40%
same,tolerability,"[3]; main study, 16 participants, no severe adverse events reported",well tolerated
same,AUC0–48h ratio,[3]; [5],0.53–0.56
same,"Cmax,1 ratio",[3]; [5],0.37–0.39
